Experimental data from different studies.
Target: Vascular endothelial growth factor receptor 3 (FLT4, Homo sapiens, UniProt P35916)

SMILES | effect on | action | technique | tested at | measurement | result
CCCOc1ccc(OC)c(F)c1C(=O)c1ccc(C(=O)N[C@@H]2CNC[C@H]2NC(=O)c2ccc3[nH]ncc3c2)cc1 | enzyme activity | inhibitor |  | 10 µM | remaining activity | 8%
O=C(Nc1cnn(-c2csc(C(=O)NC3COC3)c2)c1)Nc1ccccc1Cl | enzyme activity | inhibitor |  | 5 µM | remaining activity | 93.5%
CC[C@H](CO)Nc1nc(NCc2ccccc2)c2ncn(C(C)C)c2n1 | cell-free assay |  |  | 0.5 µM | remaining signal | 94%
CCCS(=O)(=O)Nc1ccc(F)c(C(=O)c2c[nH]c3ncc(-c4ccc(Cl)cc4)cc23)c1F | enzyme activity | inhibitor |  | 1 µM | inhibition | < 10%
CNC(=O)c1cc2c(Oc3ccc(NC(=O)C4(C(=O)Nc5ccc(F)cc5)CC4)cc3)ccnc2cc1OC | enzyme activity | inhibitor | radiometric | 1 µM | inhibition | 102%
COc1cc2c(Nc3ccc(Br)cc3F)ncnc2cc1OCC1CCN(C)CC1 | cell-free assay |  |  | 0.5 µM | remaining signal | 16.1%
CC(C)(O)[C@H]1CC[C@H](Nc2ccc3ncc(-c4cccc(C(F)(F)F)c4)n3n2)CC1 | enzyme activity | inhibitor |  | 1 µM | remaining activity | 83.5%
O=C(N[C@H]1CCCCC/C=C\C2C[C@@]2(C(=O)O)NC(=O)[C@@H]2C[C@@H](Oc3ccncc3)CN2C1=O)OC1CCCC1 (some centres unmarked) | cell-free assay |  | competition with immobilised ligand | 1 µM | remaining binding | 93%
COc1cc2ncnc(Nc3ccc(Oc4ccccc4)cc3C)c2cc1OC | enzyme activity | inhibitor |  | 1 µM | inhibition | 17%
CC(=O)N1CCC(c2ccc(C(=O)NC(=N)N)cc2C(F)(F)F)CC1 | cell-free assay |  | competition with immobilised ligand | 1 µM | remaining binding | 89%
O=C1NC(=O)c2cc(Nc3ccc(F)cc3)c(Nc3ccc(F)cc3)cc21 | cell-free assay |  |  | 0.5 µM | remaining signal | 102%
Cc1ccc(C(=O)NCc2ccsc2)cc1C#Cc1cn(C(C)C)c2ncnc(N)c12 | enzyme activity | inhibitor |  | 1 µM | activity vs control | -1%
CN(C(=O)c1ccccc1)c1cc(N(C)c2ccc3c(c2)CCc2ccc(C(=O)NCCN4CCOCC4)cc2C3=O)ccc1F | cell-free assay |  | competition with immobilised ligand | 1 µM | remaining binding | 87%
Nc1ncnc2occ(-c3ccc(NC(=O)Nc4cc(C(F)(F)F)ccc4F)cc3)c12 | cell-free assay |  |  | 20 µM | remaining signal | 0%
Cc1cc(NC(=O)c2cccc(S(F)(F)(F)(F)F)c2)cc(-n2ccn3nc(-c4cccnc4)cc23)c1 | cell-free assay |  | competition with immobilised ligand | 1 µM | remaining binding | 82.3%
CC/C(=N\NC(=O)NCc1cccc(O)c1)c1ccc(O)c(C)c1O | enzyme activity | inhibitor |  | 0.1 µM | inhibition | 6.1%
O=C(O)c1cc(-c2ccc(C3CCNCC3)cc2)c2ccc(-c3ccc(C(F)(F)F)cc3)cc2c1 | cell-free assay |  | competition with immobilised ligand | 1 µM | remaining binding | 100%
CC(C)(C)c1nc2c(s1)c1nc(N)ncc1c1ccc(NS(=O)(=O)c3c(F)cccc3F)c(F)c12 | enzyme activity | inhibitor | radiometric | 1 µM | remaining activity | 76%
COc1ccc(COc2ccc(Cc3cnc(N)nc3N)cc2OC)cc1 | cell-free assay |  |  | 0.5 µM | remaining signal | 105%
CC(=O)C1=C(C)N(c2cccc(C(F)(F)F)c2)C(=O)N[C@@H]1c1ccc(C#N)nc1 | cell-free assay |  | competition with immobilised ligand | 1 µM | remaining binding | 100%
